Data published in ChEMBL document CHEMBL1136924 (J Med Chem, 2009).
The source made the active and inactive calls. No cut-off for these calls is given here.

Columns and labels:
[1] = tested on: Rattus norvegicus; assay: Antagonist activity at 5HT3 receptor in urethane-anesthetized Sprague-Dawley rat assessed as reduction in 1-phenylbiguanide-induced bradycardia at 100 ug/kg, iv administered 5 mins before 1-phenylbiguanide challenge measured after 5 to 30 mins post-treatment by von Bezold-Jarisch reflex test; format: functional, organism-based
[2] = Clearance in CD1 albino mouse plasma at 20 mg/kg, ip; format: ADME, organism-based; parameters: dose 20 mg/kg, route intraperitoneal
In short: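 Male CD1 mice (25-30 g) given ip 5 or 20 mg/kg, killed at set times; trunk blood plasma and brain collected. Solid-phase C18 extraction with internal standard, HPLC-UV at 240 nm. Quantification limits about 0.25 nmol/mL plasma, 0.5 nmol/g brain. Three mice per point. Half-life 0.693/β; clearance dose·F/AUC.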

[3] = biological target: T1, 5-hydroxytryptamine receptor 3A (Cavia porcellus) (UniProt O70212); assay: Agonist activity at 5HT3 receptor in spontaneously beating guinea pig right atrium assessed as positive chronotropic potency at 100 uM; format: functional, tissue-based; settings: Cardiac atrium
T1 sequence (whole entry): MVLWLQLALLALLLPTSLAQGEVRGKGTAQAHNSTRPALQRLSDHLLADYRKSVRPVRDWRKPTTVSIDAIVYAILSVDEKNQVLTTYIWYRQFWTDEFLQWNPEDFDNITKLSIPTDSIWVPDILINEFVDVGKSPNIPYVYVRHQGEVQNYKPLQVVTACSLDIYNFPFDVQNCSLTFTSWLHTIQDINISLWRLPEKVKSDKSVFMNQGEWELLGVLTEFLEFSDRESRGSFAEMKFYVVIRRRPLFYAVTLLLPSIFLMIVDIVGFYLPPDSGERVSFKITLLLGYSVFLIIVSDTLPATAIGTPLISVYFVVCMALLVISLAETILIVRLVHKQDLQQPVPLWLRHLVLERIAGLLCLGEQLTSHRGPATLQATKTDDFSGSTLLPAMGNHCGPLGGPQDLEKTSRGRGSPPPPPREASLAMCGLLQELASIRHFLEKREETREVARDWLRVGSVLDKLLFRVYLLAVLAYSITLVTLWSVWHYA
In short: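 Guinea pig left and right atria were hung in a 15 mL bath of PSS (pH 7.4, 95% O2-5% CO2, 35 °C) with ketanserin 1 µM. The right atrium beat spontaneously; the left was paced at 1 Hz. Cumulative doses (0.1-100 µM; DMSO ≤0.3%) were added after 45-60 min stabilization. Rate or isometric force was recorded. EC50 came from Probit analysis, n≥4. Intrinsic activity was taken relative to 5-HT.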

Row | pD2 [3] | SMILES | Activity [1] | CL/F [2] [mL/min/kg]
1 | – | N[C@@H](CN1CCN(c2nc3cc(F)ccc3n3cccc23)CC1)C(=O)O | Active | 90
2 | inactive | N/C(CN1CCN(c2nc3cc(F)ccc3n3cccc23)CC1)=N\O | – | –
